In ChEMBL document CHEMBL5674884, “Ezh2 inhibition in Kras-driven lung cancer amplifies inflammation and associated vulnerabilities” (J Exp Med, 2018):
Values belong to the compound of their own block, whether it stands above or below them. The source made the active and inactive calls. The rule behind the calls is not given here.

Legend:
A549 [1] = assay: Reversal of GSK126 dependent antiinflammatory activity in human A549 cells assessed as decrease in IL-6 level by qRT-PCR analysis; type: functional, cell-based
A549 [2] = assay: Reversal of GSK126 dependent antiinflammatory activity in human A549 cells assessed as decrease in Ccl2 level by qRT-PCR analysis; type: functional, cell-based
A549 [3] = assay: Reversal of GSK126 dependent antiinflammatory activity in human A549 cells assessed as decrease in Il1ra level by qRT-PCR analysis; type: functional, cell-based
A549 [4] = assay: Reversal of GSK126 dependent antiinflammatory activity in human A549 cells assessed as decrease in Irak1 level by qRT-PCR analysis; type: functional, cell-based
[5] = molecular target: Histone-lysine N-methyltransferase EZH2 (Homo sapiens) (UniProt Q15910); assay: Inhibition of Ezh2 in human NCI-H2122 cells assessed as p65 phosphorylation by Immunoblot analysis; type: cell-based
Chain of Histone-lysine N-methyltransferase EZH2 (Homo sapiens) (Q15910 whole entry, looked up): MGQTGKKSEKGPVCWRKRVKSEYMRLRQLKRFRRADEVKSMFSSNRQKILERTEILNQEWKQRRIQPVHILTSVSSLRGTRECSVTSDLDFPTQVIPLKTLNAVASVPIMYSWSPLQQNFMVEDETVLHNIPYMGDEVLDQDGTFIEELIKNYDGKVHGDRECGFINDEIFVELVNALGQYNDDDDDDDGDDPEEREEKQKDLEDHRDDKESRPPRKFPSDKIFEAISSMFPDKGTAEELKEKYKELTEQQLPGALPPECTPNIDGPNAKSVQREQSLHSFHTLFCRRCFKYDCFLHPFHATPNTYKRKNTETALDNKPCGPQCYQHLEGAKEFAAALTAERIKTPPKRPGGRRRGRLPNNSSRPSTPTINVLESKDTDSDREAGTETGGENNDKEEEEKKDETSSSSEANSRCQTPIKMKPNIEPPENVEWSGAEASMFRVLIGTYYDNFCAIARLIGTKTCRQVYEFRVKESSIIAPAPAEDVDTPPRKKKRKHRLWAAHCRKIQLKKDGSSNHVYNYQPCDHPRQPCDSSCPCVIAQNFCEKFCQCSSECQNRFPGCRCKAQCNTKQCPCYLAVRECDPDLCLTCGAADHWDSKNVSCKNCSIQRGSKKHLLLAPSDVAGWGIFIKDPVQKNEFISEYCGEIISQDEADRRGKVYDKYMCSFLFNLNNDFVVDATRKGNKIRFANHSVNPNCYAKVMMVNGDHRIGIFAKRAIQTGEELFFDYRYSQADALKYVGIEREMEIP
Method in brief: (§1)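 A549, H1944 and H2122 cells treated continuously 5 d with GSK126 or vehicle, then replated at low confluence. Whole-cell RIPA extracts immunoblotted for phospho-p65 (S536) and total p65.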

[6] = molecular target: Histone-lysine N-methyltransferase EZH2 (Mus musculus) (UniProt Q61188); assay: In vivo inhibition of Ezh2 in BALB/c nude mouse expressing Kras G12D/+ assessed as reduction of Akt phosphorylation at 50 mg/kg, iv by immunoblotting analysis; type: functional, organism-based
Chain of Histone-lysine N-methyltransferase EZH2 (Mus musculus) (Q61188 whole entry): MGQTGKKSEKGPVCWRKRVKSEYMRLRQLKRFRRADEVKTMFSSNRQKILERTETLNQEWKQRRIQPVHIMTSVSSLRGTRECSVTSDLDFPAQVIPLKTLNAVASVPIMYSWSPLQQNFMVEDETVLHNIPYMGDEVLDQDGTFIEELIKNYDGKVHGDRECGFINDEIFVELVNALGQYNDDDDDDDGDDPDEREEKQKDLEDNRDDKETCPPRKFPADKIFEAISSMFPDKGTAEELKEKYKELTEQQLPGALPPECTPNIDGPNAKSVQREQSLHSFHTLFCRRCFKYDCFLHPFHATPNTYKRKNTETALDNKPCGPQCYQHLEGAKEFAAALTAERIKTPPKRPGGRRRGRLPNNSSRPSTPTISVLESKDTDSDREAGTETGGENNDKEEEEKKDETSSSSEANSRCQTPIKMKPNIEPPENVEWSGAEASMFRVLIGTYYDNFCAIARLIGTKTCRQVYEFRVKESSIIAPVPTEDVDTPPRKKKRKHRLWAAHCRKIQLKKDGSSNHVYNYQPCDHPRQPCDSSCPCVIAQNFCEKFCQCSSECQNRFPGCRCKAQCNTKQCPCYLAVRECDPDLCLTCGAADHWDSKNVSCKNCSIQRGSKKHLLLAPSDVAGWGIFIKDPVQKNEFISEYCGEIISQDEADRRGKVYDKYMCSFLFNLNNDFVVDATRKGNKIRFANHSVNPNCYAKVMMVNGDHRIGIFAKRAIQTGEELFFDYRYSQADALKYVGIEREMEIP
Method in brief: (§2)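 Mice with Kras G12D/+;Trp53-/- lung grafts given GSK126 or vehicle, randomized after 15 d to one maximum tolerated dose of BTZ and NM, and sacrificed 20 h later. Tumor lysates in RIPA with protease/phosphatase inhibitors, equal protein run on 4-12% Bis-Tris gels and immunoblotted with ECL detection for phospho-Akt, cleaved Parp1 and cleaved caspase-3.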

NSCLC [7] = assay: Antitumor activity in KrasG12D/+ harbouring mouse NSCLC cells xenografted in BALB/c nude mouse assessed as reduced tumor progression; type: functional; settings: dose 50.0 mg/kg, route iv
[8] = molecular target: Histone-lysine N-methyltransferase EZH2 (Homo sapiens) (UniProt Q15910); assay: Inhibition of Ezh2 in human A549 cells assessed as p65 phosphorylation by Immunoblot analysis; type: cell-based; method in brief: as §1
NSCLC [9] = assay: Antitumor activity against Kras G12D/+ expressing mouse NSCLC cells xenografted in BALB/c nude mouse assessed as reduction in tumor burden at 50 mg/kg, iv for 30 days; type: functional, organism-based; settings: time 30.0 day
[10] = molecular target: Histone-lysine N-methyltransferase EZH2 (Mus musculus) (UniProt Q61188); assay: In vivo inhibition of Ezh2 in BALB/c nude mouse expressing KrasG12D/+ assessed as phospho-Akt expression at 50 mg/kg, iv in the presence of BTZ/NM by Immunoblot analysis; type: functional, organism-based; method in brief: as §2
[11] = molecular target: Histone-lysine N-methyltransferase EZH2 (Homo sapiens) (UniProt Q15910); assay: Inhibition of Ezh2 in LPS stimulated human A549 cells assessed as enhanced NF- kappa B activity; type: cell-based
Method in brief: (§3)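 A549 cells carrying an NF-kB-responsive element/minimal TA promoter luciferase reporter, pretreated with GSK126 or vehicle. Stimulated with TNF-a for 3 h, or continuously with TNF-a or LPS over 16 h. Luminescence read on plate reader; two-way ANOVA; three independent experiments.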

[12] = molecular target: Histone-lysine N-methyltransferase EZH2 (Mus musculus) (UniProt Q61188); assay: In vivo inhibition of Ezh2 in BALB/c nude mouse expressing Kras G12D/+ assessed as Erk1/2 expression level at 50 mg/kg, iv by IHC staining; type: functional, organism-based
Method in brief: (§4)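 Tumors from mice given daily GSK126/vehicle then alternating BTZ/NM, stained by IHC (n = 3 animals). Lung area divided into equal fields; ten fields per animal counted automatically for immunoreactive cells.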

[13] = molecular target: Histone-lysine N-methyltransferase EZH2 (Mus musculus) (UniProt Q61188); assay: In vivo inhibition of Ezh2 in BALB/c nude mouse expressing Kras G12D/+ assessed as Erk1/2 expression level at 50 mg/kg, iv by immunoblotting analysis; type: functional, organism-based
NSCLC [14] = assay: Upregulation of Cxcr4 gene in mouse NSCLC cells expressing KrasG12D/+; type: functional, cell-based
NSCLC [15] = assay: Antitumor activity against KrasG12D/+ expressing mouse NSCLC cells xenografted in BALB/c nude mouse assessed as reduced tumor growth at 50 mg/kg, iv in the presence of BTZ/NM; type: functional, organism-based
Method in brief: (§5)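 Nude mice with tail-vein Kras G12D/+;Trp53-/- grafts dosed daily with GSK126 or vehicle from day 4 (n = 7/6). BTZ and NM then given on alternating days from day 19: BTZ 0.8 mg/kg on day one, 0.2 mg/kg plus NM 5 mg/kg on day two. Luciferase imaging analyzed by two-way ANOVA; survival recorded to humane endpoint.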

NSCLC [16] = assay: Anti-tumor activity against Kras G12D/+ expressing mouse NSCLC cells xenografted in BALB/c nude mouse assessed as decrease in frequency distribution of lesions at 50 mg/kg, iv for 30 days; type: functional, organism-based; settings: time 30.0 day
NSCLC [17] = assay: Antiinflammatory activity in […] EZH2 inhibited mouse NSCLC cells xenografted in BALB/C mouse assessed as upregulation of JAK/STAT pathway at 50 mg/kg, iv for 10 days; type: functional, organism-based; settings: time 10.0 day
Method in brief: (§6)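 Tail vein grafts of Kras G12D/+;Trp53-/- cells in nude mice, treated daily with 50 mg/kg GSK126 for 10 d (n = 4) or to humane endpoint (n = 3), or vehicle (n = 2). GFP+ tumor cells sorted by FACS, RNA-seq run, fold change taken over vehicle, and pathway activity inferred by PROGENy scoring.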

[18] = molecular target: Histone-lysine N-methyltransferase EZH2 (Mus musculus) (UniProt Q61188); assay: In vivo inhibition of Ezh2 in BALB/c nude mouse expressing KrasG12D/+ assessed as Parp1 expression at 50 mg/kg, iv in the presence of BTZ/NM by Immunoblot analysis; type: functional, organism-based; method in brief: as §2
[19] = molecular target: Histone-lysine N-methyltransferase EZH2 (Mus musculus) (UniProt Q61188); assay: In vivo inhibition of Ezh2 in BALB/c nude mouse xenografted with KrasG12D/+ expressing NSCLC cells (unknown origin) assessed as upregulation of H3K27ac at 50 mg/kg, iv by IHC analysis; type: functional, organism-based
NSCLC [20] = assay: Antitumor activity against KrasG12D/+ expressing mouse NSCLC cells xenografted in BALB/c nude mouse assessed as increase in survival rate at 50 mg/kg, iv in the presence of BTZ/NM; type: functional, organism-based; method in brief: as §5
[21] = molecular target: Histone-lysine N-methyltransferase EZH2 (Mus musculus) (UniProt Q61188); assay: In vivo inhibition of Ezh2 in BALB/c nude mouse expressing KrasG12D/+ assessed as increased survival rate at day 21 at 50 mg/kg, iv in the presence of BTZ/NM; type: functional, organism-based; method in brief: as §5
NSCLC [22] = assay: Antitumor activity against Kras G12D/+ expressing mouse NSCLC cells xenografted in BALB/c nude mouse assessed as reduction in lung adenoma formation at 50 mg/kg, iv for 12 days by H&E staining analysis; type: functional, organism-based; settings: time 12.0 day
[23] = molecular target: Histone-lysine N-methyltransferase EZH2 (Mus musculus) (UniProt Q61188); assay: In vivo inhibition of EZH2 in BALB/c nude mouse xenografted with Kras G12D/+ NSCLC cells (unknown origin) assessed as H3K27me3 level at 50 mg/kg, iv for 30 days by IHC analysis; type: functional, organism-based; settings: time 30.0 day
NSCLC [24] = assay: Antiinflammatory activity in […] EZH2 inhibited mouse NSCLC cells xenografted in BALB/C mouse assessed as upregulation of TNF-alpha pathway at 50 mg/kg, iv for 10 days; type: functional, organism-based; settings: time 10.0 day; method in brief: as §6
[25] = molecular target: Histone-lysine N-methyltransferase EZH2 (Homo sapiens) (UniProt Q15910); assay: Inhibition of Ezh2 in TNF-alpha stimulated human A549 cells assessed as enhanced NF- kappa B activity; type: cell-based; method in brief: as §3
NSCLC [26] = assay: Antitumor activity against KrasG12D/+ expressing mouse NSCLC cells xenografted in BALB/c nude mouse assessed as reduced cell proliferation at 50 mg/kg, iv in the presence of BTZ/NM; type: functional, organism-based; method in brief: as §4
[27] = molecular target: Histone-lysine N-methyltransferase EZH2 (Mus musculus) (UniProt Q61188); assay: In vivo inhibition of Ezh2 in BALB/c nude mouse expressing KrasG12D/+ assessed as Erk1/2 phosphorylation at 50 mg/kg, iv in the presence of BTZ/NM by IHC staining; type: functional, organism-based; method in brief: as §4
[28] = molecular target: Histone-lysine N-methyltransferase EZH2 (Mus musculus) (UniProt Q61188); assay: In vivo inhibition of Ezh2 in BALB/c nude mouse expressing KrasG12D/+ assessed as Caspase-3 cleavage expression at 50 mg/kg, iv in the presence of BTZ/NM by Immunoblot analysis; type: functional, organism-based; method in brief: as §2
[29] = molecular target: Histone-lysine N-methyltransferase EZH2 (Mus musculus) (UniProt Q61188); assay: In vivo inhibition of Ezh2 in BALB/c nude mouse xenografted with KrasG12D/+ expressing NSCLC cells (unknown origin) assessed as upregulation of H3K27ac at 50 mg/kg, iv by qRT-PCR analysis; type: functional, organism-based
NSCLC [30] = assay: Antiinflammatory activity in […] EZH2 inhibited mouse NSCLC cells xenografted in BALB/C mouse assessed as upregulation of NF-kappaB pathway at 50 mg/kg, iv for 10 days; type: functional, organism-based; settings: time 10.0 day; method in brief: as §6
[31] = molecular target: Histone-lysine N-methyltransferase EZH2 (Mus musculus) (UniProt Q61188); assay: Inhibition of Ezh2 in mouse NSCLC cells co-cultured with Raw264.7 cells assessed as H3K27ac level by qRT-PCR analysis; type: cell-based
[32] = molecular target: Histone-lysine N-methyltransferase EZH2 (Homo sapiens) (UniProt Q15910); assay: Inhibition of Ezh2 in human NCI-H1944 cells assessed as p65 phosphorylation by Immunoblot analysis; type: cell-based; method in brief: as §1
[33] = molecular target: Histone-lysine N-methyltransferase EZH2 (Mus musculus) (UniProt Q61188); assay: In vivo inhibition of Ezh2 in BALB/c nude mouse expressing KrasG12D/+ assessed as cleaved Caspase-3 at 50 mg/kg, iv in the presence of BTZ/NM by IHC staining; type: functional, organism-based; method in brief: as §4
NSCLC [34] = assay: Anti-tumor activity against Ezh2i knockdown NSCLC cells (unknown origin) xenografted in BALB/c nude mouse assessed as increase in lifespan at 50 mg/kg, iv measured for 30 days; type: functional, organism-based; settings: time 30.0 day
[35] = molecular target: Histone-lysine N-methyltransferase EZH2 (Mus musculus) (UniProt Q61188); assay: In vivo inhibition of Ezh2 in BALB/c nude mouse xenografted with KrasG12D/+ expressing NSCLC cells (unknown origin) assessed as upregulation of H3K27me3 at 50 mg/kg, iv by IHC analysis; type: functional, organism-based
[36] = molecular target: Histone-lysine N-methyltransferase EZH2 (Homo sapiens) (UniProt Q15910); assay: Inhibition of Ezh2 in human A549 cells assessed as enhanced NF- kappa B activity; type: cell-based; method in brief: as §3

SMILES: CC(C)(C)c1cnc(CSc2cnc(NC(=O)C3CCNCC3)s2)o1
Activity (A549 [1]): Active
Activity (A549 [2]): Active
Activity (A549 [3]): Active
Activity (A549 [4]): Active

inhibition [5]: Active
inhibition [6]: Active
inhibition [8]: Active
inhibition [10]: Active
inhibition [11]: Active
inhibition [12]: Active
inhibition [13]: Active
inhibition [18]: Active
inhibition [19]: Active
inhibition [23]: Active
inhibition [25]: Active
inhibition [27]: Active
inhibition [28]: Active
inhibition [29]: Active
inhibition [31]: Active
inhibition [32]: Active
inhibition [33]: Active
inhibition [35]: Active
inhibition [36]: Active
SMILES: CC[C@H](C)n1cc(C)c2c(C(=O)NCc3c(C)cc(C)[nH]c3=O)cc(-c3ccc(N4CCNCC4)nc3)cc21
Activity (NSCLC [7]): Active
Activity (NSCLC [9]): Active
Activity (NSCLC [14]): Active
Activity (NSCLC [15]): Active
Activity (NSCLC [16]): Active
Activity (NSCLC [17]): Active
Activity (NSCLC [20]): Active
inhibition [21]: Active
Activity (NSCLC [22]): Active
Activity (NSCLC [24]): Active
Activity (NSCLC [26]): Active
Activity (NSCLC [30]): Active
Activity (NSCLC [34]): Active
